Laboratory results published in publication PMC9134407 (ACS Omega, 2022).

Legend:
[1] = Cell-Titer Blue cytotoxicity assay; type: cell-based; settings: human, HEK293T cells
human FXR = biological target: T1, human FXR (Homo sapiens, UniProt Q96RI1); experiment: cell-based luciferase reporter assay; settings: for inhibition at 10 µM: HEK-293T
T1 sequence (Q96RI1 1-486): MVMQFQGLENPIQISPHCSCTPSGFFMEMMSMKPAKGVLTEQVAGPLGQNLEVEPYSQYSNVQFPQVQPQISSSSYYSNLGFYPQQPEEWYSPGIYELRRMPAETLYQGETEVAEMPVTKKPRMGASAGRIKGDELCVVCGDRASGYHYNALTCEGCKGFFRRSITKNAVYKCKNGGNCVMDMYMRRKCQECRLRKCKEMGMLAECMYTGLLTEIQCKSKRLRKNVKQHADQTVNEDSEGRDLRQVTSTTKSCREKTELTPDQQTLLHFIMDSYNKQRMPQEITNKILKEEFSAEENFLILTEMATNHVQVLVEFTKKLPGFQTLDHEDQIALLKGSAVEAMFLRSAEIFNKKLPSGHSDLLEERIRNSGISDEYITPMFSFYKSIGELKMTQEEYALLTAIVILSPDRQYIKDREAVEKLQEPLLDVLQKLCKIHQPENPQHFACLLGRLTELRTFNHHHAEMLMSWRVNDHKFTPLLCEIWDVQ
Outline: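 HEK293T cells transiently cotransfected with a human FXR expression vector and an SHP promoter luciferase reporter (SHP-luc). Transactivation was driven by GW4064 at 10 μM, with or without test compound. FXR-dependent reporter activity was read as luciferase signal.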

FXR = settings: read-out: IC50 FXR antagonist; cited from earlier work

inhibition at 10 µM (human FXR) [%]	IC50 (human FXR) [µM]	Compound	viability at 10 µM [1] [%]	IC50 (FXR) [µM]	viability [1] [%]
14.1 ± 4.1	–	CC(C)CCC[C@@H](C)[C@H]1CCC([C@@H]2CC[C@H]3C[C@@H](O)CC[C@]3(C)C2=O)[C@]1(C)CC(=O)O (stereo partly shown) [Compound 4b]	> 100	–	–
54.7 ± 6.2	–	CC(=O)O[C@@H]1CC[C@]2(C)C(=O)[C@H](C3CC[C@H]([C@H](C)CCCC(C)C)[C@@]3(C)CC(=O)O)CC[C@H]2C1 (stereo partly shown) [Compound 3a]	> 100	–	–
53.1 ± 4.9	–	CC(C)CCC[C@@H](C)[C@H]1CCC([C@@H]2CC[C@H]3C[C@H](O)CC[C@]3(C)C2=O)[C@]1(C)CC(=O)O (stereo partly shown) [Compound 4a]	> 100	–	–
24.9 ± 2	–	CC(=O)O[C@H]1CC[C@]2(C)C(=O)[C@H](C3CC[C@H]([C@H](C)CCCC(C)C)[C@@]3(C)CC(=O)O)CC[C@H]2C1 (stereo partly shown) [Compound 3b]	> 100	–	–

Continued, molecule first:

Compound	inhibition at 10 µM (human FXR) [%]	IC50 (human FXR) [µM]	viability at 10 µM [1] [%]	IC50 (FXR) [µM]	viability [1] [%]
CC(C)CCC[C@@H](C)[C@H]1CCC([C@@H]2CC[C@H]3C[C@H](O)CC[C@]3(C)C2=O)[C@]1(C)C/C=C/C(=O)O (stereo partly shown) [Compound 7]	76.3 ± 1.9	–	> 100	–	–
C[C@H](CCC(=O)NCCS(=O)(=O)O)[C@H]1CC[C@H]2[C@@H]3[C@@H](O)C[C@@H]4C[C@H](O)CC[C@]4(C)[C@H]3CC[C@]12C [TUDCA, tauroursodeoxycholic acid]	–	–	–	75.1	–
CC(C)CCC[C@@H](C)[C@H]1CCC([C@@H]2CC[C@H]3C[C@H](O)CC[C@]3(C)C2=O)[C@]1(C)CCCC(=O)O (stereo partly shown) [Compound 8]	85.8 ± 2.4	7.7	> 100	–	41.1
C[C@H](CCC(=O)O)[C@H]1CC[C@H]2[C@@H]3[C@H](O)[C@H](O)[C@@H]4C[C@H](O)CC[C@]4(C)[C@H]3CC[C@]12C [HCA, hyocholic acid, reference compound]	–	27.3	–	70.1	> 100
C[C@H](CCC(=O)NCC(=O)O)[C@H]1CC[C@H]2[C@@H]3[C@@H](O)C[C@@H]4C[C@H](O)CC[C@]4(C)[C@H]3CC[C@]12C [GUDCA, glycoursodeoxycholic acid]	–	–	–	77.2	–
